Compound activity as filed in PubChem BioAssay.
Tn7 DDE FP = inhibitors of Tn7 peptide binding to fibrin DD(E), primary screen, biochemical, fluorescence polarization, human fibrin, Tn7 probe | inhibition, % at 8.3 µM | Fibrinogen beta chain (Homo sapiens), P02675 | AID 720508, 2013 | FP displacement of FITC-Tn7 peptide from fibrin DD(E); 0% = median of compound wells per plate | actives 0.13% (n = 370,000);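 active = inhibition above the mean of compounds falling within the control limits plus 3 SD of them, cut at about 14% in these data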;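 also: 0% = plate median of compound wells and 100% = 10 µM Aha-Tn7 peptide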
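Test system: human clot-derived fibrin DD(E) complex / Quantity: 2 µM final DD(E) protein / Incubation: 10 min plus 3 h, room temperature / Measured by: fluorescence polarization / Benchmarks: high control of 10 µM Aha-Tn7 peptide / Replicates: singlicate testing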
Tn6 DDE FP = inhibitors of Tn6 peptide binding to fibrin DD(E), primary screen, biochemical, fluorescence polarization, human fibrin, Tn6 probe; AID 720509, 2013; actives 0.21% (n = 370,000); inhibition, % at 8.3 µM; Fibrinogen beta chain (Homo sapiens), P02675; Fibrin DD(E) TRITC-Tn6 fluorescence polarization displacement;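 active = inhibition above a per-campaign cutoff: mean of compounds within control limits plus 3 SD, cut at about 15% in these data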;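 also: 0% = median of all compound wells on the plate and 100% = blocking peptide control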
NRP1-CendR mod = modulators of CendR peptide binding to NRP-1, primary screen, biochemical, fluorescence polarization, uHTS. inhibition, % at 25 µM. FAM-RPARPAR peptide binding to NRP-1. actives 0.85% (n = 360,000). Neuropilin-1 (Homo sapiens), O14786;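 active = inhibition or corrected inhibition above about 18%, plus a signal ratio from 0.5 to 1.5, limit read from the data, passing the limit was not always enough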
KLK7 zymogen act = proKLK7 zymogen activators, primary screen, biochemical, fluorescence intensity. Kallikrein-7 (Homo sapiens), P49862. purified proKLK7, EDANS-DABCYL substrate fluorescence; 100% is mature enzyme control, 0% vehicle. actives 0.9% (n = 370,000). activation, % at 7 µM;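 active = activation above the mean of all tested compounds plus 3 SD, computed per campaign excluding outliers beyond control limits, cut at about 13% in these data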
Target sequence (P49862 whole entry, looked up): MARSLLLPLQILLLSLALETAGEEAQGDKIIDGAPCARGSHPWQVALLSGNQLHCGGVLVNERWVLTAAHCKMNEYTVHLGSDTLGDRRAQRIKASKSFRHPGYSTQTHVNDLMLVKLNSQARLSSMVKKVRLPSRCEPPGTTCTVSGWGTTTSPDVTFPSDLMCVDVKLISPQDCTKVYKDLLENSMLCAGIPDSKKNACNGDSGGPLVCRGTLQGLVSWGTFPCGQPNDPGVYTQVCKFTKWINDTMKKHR
PLCg1 inh = PLC-gamma1 enzyme inhibitors, primary screen, biochemical, fluorescence, purified enzyme. inhibition, % at 12.2 µM. fluorogenic substrate. 1-phosphatidylinositol 4,5-bisphosphate phosphodiesterase gamma-1 (Homo sapiens), P19174. AID 720700, 2013. actives 0.84% (n = 370,000); in the data active = inhibition above about 9.5%
PLC-beta3 inh = human PLC-beta3 inhibitors, primary screen, biochemical, fluorescence; Purified PLC-beta3, fluorogenic substrate; inhibition, % at 12.2 µM; actives 0.18% (n = 370,000); AID 720704, 2013; in the data active = inhibition above about 11%;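 also: 0% = median of compound wells on plate and 100% = full blocker control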
proKLK7 act conf = proKLK7 zymogen activators, confirmation, biochemical, fluorescence intensity, triplicate. purified proKLK7, EDANS-DABCYL substrate fluorescence; scaled: vehicle 0, mature enzyme 100. actives 68% (n = 3,200). AID 686949, 2013. activation, % at 7 µM. shares compounds with KLK7 zymogen act;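 active = activation, as change over the incubation, above the mean of all tested compounds plus 3 SD, cut at about 13% in these data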
EDANS-DABCYL int = EDANS-DABCYL substrate optical interference, artefact control for kallikrein-7 zymogen activator project, biochemical, fluorescence intensity, high throughput; shares compounds with KLK7 zymogen act; no enzyme, 4 h; solvent 0%, active enzyme control 100%; activation, % at 7 µM; actives 80% (n = 3,200); AID 686952, 2013;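 active = activation above the all-compound mean plus 3 SD, ignoring values outside control-based bounds, cut at about 4.8% in these data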;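 also: value is the 4 h activation minus the activation read at time zero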
Numbers without * were called inactive; i = inactive; nt = not tested or not shown. Hits are enriched below; roughly 3% of the tested compounds scored in any of these assays.

SMILES | Tn7 DDE FP | Tn6 DDE FP | NRP1-CendR mod | KLK7 zymogen act | PLCg1 inh | PLC-beta3 inh | proKLK7 act conf | EDANS-DABCYL int
C[C@H](O)[C@@H]1C(=O)N2CCc3c([nH]c4ccccc34)[C@@H]2C[C@@H]1N(C)C(=O)Nc1ccc(Br)cc1 | 1 | 3 | nt | 37* | -255 | -285 | 2 | 4
CCOC(=O)c1nn(-c2ccccc2)c(C(=O)OCC)c1N | -3 | -4 | 0 | 18* | -383 | -388 | 9 | 11*
COc1ccc(CNC2CCC23CCC(c2ccccc2)CC3)cc1OC (stereo unspecified) | 4 | 0 | nt | nt | 2 | 2 | nt | nt
FC(F)(F)c1cc(CNC2CCC23CCCCC3)ccc1Cl (stereo unspecified) | 2 | -3 | nt | nt | 1 | 4 | nt | nt
CCOC(=O)[C@@]12CCCC=C1N(CCc1ccc(Cl)cc1)C(=O)[C@H]2CC(=O)NCc1cccc(C(F)(F)F)c1 | 6 | -8 | nt | 1 | 0 | -3 | nt | nt
CCOC(=O)N1CCN(C(=O)c2cccn3c(=O)c4sccc4nc23)CC1 | -1 | 2 | -7 | 73* | i | i | 63* | 69*
COc1cc(O)c([C@@H](CC(=O)N2CC(C)CC(C)C2)c2ccc3c(c2)OCO3)c(OC)c1 (stereo partly specified) | 2 | -2 | nt | nt | 0 | 3 | nt | nt
O=c1nc(-c2ccccc2)c2ccccc2[nH]1 | -10 | -9 | -4 | 9 | -200 | -240 | nt | nt
COCCn1c(=NC(=O)c2ccc(S(=O)(=O)N3CCc4ccccc4C3)cc2)sc2cc(S(N)(=O)=O)ccc21 | 6 | 2 | 2 | 305* | i | i | 63* | 80*
CC1(C)CC(=O)N(CC(=O)N2CCN(Cc3ccccc3)CC2)c2ccccc2S1(=O)=O | 0 | -5 | nt | 0 | -2 | 0 | nt | nt
CC(=O)N1c2ccccc2Oc2cc3ccccc3cc21 | -7 | -3 | -12 | 0 | 2 | 1 | nt | nt
CC(=O)Oc1ccc2cc(-c3ccccc3)c(=O)oc2c1 | -2 | -11 | 4 | 216* | i | i | 565* | 570*
Cc1ccccc1-c1ccc2c(c1)[C@@H]1C[C@H](N(C)CC3CCCCC3)[C@H]([C@H](C)O)CN1CC2 | 5 | 0 | nt | 13* | -84 | -106 | 6 | 7.1*
O=C(c1ccccc1)N1CC[C@H]2[C@H](CCCN2Cc2cc(F)cc(F)c2)C1 | 1 | 0 | nt | 0 | 9 | 1 | nt | nt
COc1ccc(OC)c2c1CCC2=O | 0 | 7 | 30* | 13* | -383 | -500 | 19* | 23*
CCN(CC)CCNc1cc(C)c(C#N)c2nc3ccccc3n12 | -2 | 5 | -2 | 132* | i | i | 10 | 5.4*
COc1ccc(NC(=O)Cc2c(Cl)cccc2Cl)cn1 | 0 | -2 | 5 | 0 | 3 | 0 | nt | nt
Oc1ccc2[nH]cc(CCc3ccccc3)c2c1-c1ccccc1 | 0 | 0 | nt | 0 | -2 | -6 | nt | nt
C#CC1(O)C2C=C(OC)C(=O)C1C(c1ccccc1)C2C (stereo unspecified) | 4 | 2 | nt | 0 | 1 | 0 | nt | nt
CC(=O)c1cccc(NS(=O)(=O)c2c(C)n[nH]c2C)c1 | 2 | -6 | 4 | 0 | 3 | 0 | nt | nt
